Results of several laboratories.
Lines come from different studies, so protocols differ.
Target: Sigma intracellular receptor 2 (Tmem97, Rattus norvegicus, UniProt Q5U3Y7)
Effect on: ligand displacement
Method: radioligand
Sequence (Q5U3Y7 1-176, as in one of the studies): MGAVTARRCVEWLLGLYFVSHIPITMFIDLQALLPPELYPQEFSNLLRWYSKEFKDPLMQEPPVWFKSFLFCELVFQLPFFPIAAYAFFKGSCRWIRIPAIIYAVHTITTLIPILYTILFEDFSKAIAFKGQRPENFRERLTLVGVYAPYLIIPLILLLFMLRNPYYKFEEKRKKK

| SMILES | setting | Ki [nM] |
| --- | --- | --- |
| COc1cc2c(cc1OC)CN(C(C)CCc1ccc(O)cc1)CC2 (stereo not shown) | – | 4.92 |
| COc1ccc2c(ccn2CCCCN2CCc3cc(OC)c(OC)cc3C2)c1 | cell membranes | 4.4 |
| O=C(NCCN1CCCCC1)c1ccc(OCCCF)c(Br)c1 | cell membranes | 28.3 |
| COc1cc2c(cc1OC)C(=O)N(CCCCN1C(=O)/C(=N\NC(=S)N(C)C)c3ccccc31)CC2 | cell membranes | > 10000 |
| O=C(NCCN1CCCCC1)c1ccc(O)c(Br)c1 | cell membranes | > 10000 |
| COc1ccc2ccn(CCCCN3Cc4cc(OC)c(OC)cc4C3)c2c1 | cell membranes | 9.46 |
| O=C(NCCN1CCCCC1)c1cc(Br)ccc1OCCCF | cell membranes | 92.9 |
| CN(C)C(=S)N/N=C1/C(=O)Nc2ccccc21 | cell membranes | > 10000 |
| COc1ccc(CCC(C)N2CCc3cc(OC)c(OC)cc3C2)cc1 (stereo not shown) | – | 0.59 |
| COc1cc2c(cc1OC)CN(CCCCn1ccc3c(OC)cccc31)CC2 | cell membranes | 7.73 |
